Reference: ChEMBL document CHEMBL1153269, “Design and synthesis of new hydroxyethylamines as inhibitors of D-alanyl-D-lactate ligase (VanA) and D-alanyl-D-alanine ligase (DdlB)” (Bioorg Med Chem Lett, 2009)
Active and inactive are the calls of the source. The calls are words filed in the database; no cut-off is given here.

Key:
Escherichia coli [1] = assay: Inhibition of Escherichia coli […] at 500 uM by pyruvate kinase/lactate dehydrogenase coupled assay
[2] = biological target: T1, Vancomycin/teicoplanin A-type resistance protein VanA (Enterococcus faecium) (UniProt P25051); assay: Inhibition of Enterococcus faecium VanA at 500 uM by pyruvate kinase/lactate dehydrogenase coupled assay
T1 sequence (whole entry): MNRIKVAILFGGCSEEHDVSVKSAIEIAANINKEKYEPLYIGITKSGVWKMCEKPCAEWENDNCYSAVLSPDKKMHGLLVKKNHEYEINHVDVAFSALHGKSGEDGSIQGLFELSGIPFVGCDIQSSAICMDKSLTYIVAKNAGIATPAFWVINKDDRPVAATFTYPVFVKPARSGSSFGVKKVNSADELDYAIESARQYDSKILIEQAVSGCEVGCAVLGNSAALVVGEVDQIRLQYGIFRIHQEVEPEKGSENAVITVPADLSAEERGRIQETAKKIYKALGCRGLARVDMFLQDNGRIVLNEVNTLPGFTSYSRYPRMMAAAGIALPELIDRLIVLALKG
Outline: (§1)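 VanA measured by NADH depletion at 340 nm via PK/LDH coupling, 37 °C. Buffer 100 mM Hepes pH 7.5, 10 mM MgCl2, 10 mM KCl, 10% (v/v) DMSO ± compound; 2 mM PEP, 0.2 mM ATP, PK, LDH, NADH; substrates 8 mM D-Ala and 1.78 mM D-Lac; started by adding VanA.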

[3] = biological target: T1, Vancomycin/teicoplanin A-type resistance protein VanA (Enterococcus faecium); assay: Inhibition of Enterococcus faecium VanA at 10 mM by pyruvate kinase/lactate dehydrogenase coupled assay; outline: as §1
Escherichia coli [4] = assay: Inhibition of Escherichia coli […] at 10 mM by pyruvate kinase/lactate dehydrogenase coupled assay
[5] = Inhibition of Escherichia coli […] by pyruvate kinase/lactate dehydrogenase coupled assay
[6] = biological target: T2, Vancomycin/teicoplanin A-type resistance protein VanA (Enterococcus faecium, UniProt P25051); assay: Inhibition of Enterococcus faecium VanA by pyruvate kinase/lactate dehydrogenase coupled assay; outline: as §1
T2 sequence (P25051 whole entry): T1 sequence (whole entry)

Row | Structure (SMILES) | inhibition (Escherichia coli [1]) | inhibition [2] | Activity [3] | Activity (Escherichia coli [4]) | IC50 [5] [µM] | IC50 [6] [µM]
1 | O=S(=O)(NCC(O)CN1CCOCC1)c1ccc(F)cc1 (stereo unspecified) | – | – | inactive | inactive | – | –
2 | O=P(O)(O)OC(CNS(=O)(=O)c1ccc(F)cc1)CN1CCOCC1 (stereo unspecified) | 77% | 75% | – | – | 136 | 290
3 | COc1ccc(S(=O)(=O)NCC(CN2CCOCC2)OP(=O)(O)O)cc1 (stereo unspecified) | 83% | 83% | – | – | 110 | 224

The remaining lines, values ahead:

Row | inhibition (Escherichia coli [1]) | inhibition [2] | Activity [3] | Activity (Escherichia coli [4]) | IC50 [5] [µM] | IC50 [6] [µM] | Structure (SMILES)
4 | inactive | 65% | – | – | – | – | O=P(O)(Oc1ccccc1)OC(CNS(=O)(=O)c1ccc(F)cc1)CN1CCOCC1 (stereo unspecified)
5 | – | – | inactive | inactive | – | – | COc1ccc(S(=O)(=O)NCC(O)CN2CCOCC2)cc1 (stereo unspecified)
6 | inactive | inactive | – | – | – | – | COc1ccc(S(=O)(=O)NCC(CN2CCOCC2)OP(=O)(O)Oc2ccccc2)cc1 (stereo unspecified)
